Bioassay records deposited in PubChem by several laboratories.
In the library only some 3.3% were active in any assay of this set; here they are far more common.
sPLA2-III inh: human group III sPLA2 inhibitors, primary screen, biochemical, QFRET, BODIPY PC-A2 liposome substrate. Group 3 secretory phospholipase A2 (Homo sapiens), Q9NZ20. QFRET BODIPY PC-A2 liposome hydrolysis, fluorescence. inhibition, % at 12.2 µM. 370,000 compounds, 0.56% hits;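 active means inhibition above mean plus 3 SD of compounds lying within the high and low control bounds, cut at about 19% in these data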;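 further: 0% = median of test compound wells and 100% = no enzyme DMSO wells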
Arrestin-AP2 inh: inhibitors of beta-arrestin/AP2 binding, primary screen, biochemical, GPCR trafficking, flow cytometry. beta-arrestin 1 C-terminal peptide binding to AP2 beta2-adaptin appendage (human). FITC-arrestin peptide / GST-AP2 beads; AP2 beta2 appendage carries R879A mutation. inhibition, % at 10 µM. 340,000 compounds, 0.31% hits;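 active means inhibition above a set limit, near 3 SD of compounds lacking own fluorescence, cut at about 54% in these data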;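 further: plate controls were DMSO wells for no effect and 5 µM unlabelled arrestin peptide for full effect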
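System: GST-tagged AP2 beta2-adaptin appendage (R879A) on 4 µm glutathione beads / Reagent: FITC-arrestin peptide, 50 nM / Detection: HyperCyt-sampled flow cytometry, FL1 channel, ex 488/em 535 nm / Timing: 12 min plus 1 h, RT / Buffer or medium: PBS plus Tween 20 (0.05%) and BSA (0.1%)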
Lipid droplet: inhibitors of hepatocyte lipid droplet formation, primary screen, imaging, high-throughput imaging, BODIPY stain; AML12 mouse hepatocytes, oleate lipid droplets; inhibition, % at 6.5 µM; 240,000 compounds, 0.4% hits;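 active means lipid droplet intensity inhibited by at least 50%, with more than 500 cells counted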
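Technique: fluorescence imaging, 20x objective, two fields per well / Assay system: AML12 hepatocytes (mouse) / Measure: % inhibition of lipid droplet signal / Doses: 6.5 µM single-point dosing / Incubation: overnight exposure / Reagent: 100 µM oleic acid challenge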
m5-HT2A agonist: mouse Htr2a agonists via beta-arrestin recruitment, primary screen, cell-based, luminescence; activation, % at 7.6 µM; CHO-K1 mHTR2A beta-arrestin complementation; percent of 30 µM serotonin response; 5-hydroxytryptamine receptor 2A (Mus musculus), P35363; 360,000 compounds, 0.66% hits;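 active means activation above a run cutoff, the mean activation of all tested compounds plus 3 SD, cut at about 14% in these data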;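 further: 0% = plate median of compound wells and 100% = 30 µM serotonin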
NRP1-CendR mod: modulators of CendR peptide binding to NRP-1, primary screen, biochemical, fluorescence polarization, uHTS | Neuropilin-1 (Homo sapiens), O14786 | 360,000 compounds, 0.85% hits | FAM-RPARPAR peptide binding to NRP-1 | inhibition, % at 25 µM | AID 602438, 2012;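 active means inhibition or corrected inhibition above about 18%, plus a signal ratio from 0.5 to 1.5, limit read from the data, passing the limit was not always enough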
M18AAP inhibitor: PfM18AAP inhibitors, malaria aminopeptidase, primary screen, biochemical, QFRET, recombinant enzyme. M18 aspartyl aminopeptidase (Plasmodium falciparum 3D7). H-Glu-NHMec fluorogenic cleavage. inhibition, % at 7.35 µM. 290,000 compounds, 1.2% hits. AID 1822, 2009;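 active means inhibition above the campaign mean inhibition over all tested compounds plus 3 SD, cut at about 28% in these data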;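 further: 0% = plate median of test compound wells and 100% = 2 mM ZnCl2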
Arr AP2 CP1: inhibitors of arrestin peptide binding to AP2, confirmation, biochemical, cherry pick 1, flow cytometry beads; shares compounds with Arrestin-AP2 inh; 1,300 compounds, 2% hits; AID 504908, 2011; GST-AP2 beads, FITC arrestin peptide binding; GST-fused beta2-adaptin appendage, R879A mutant; inhibition, % at 10 µM;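 active means inhibition above a set limit, roughly 3 SD of non-fluorescent compound noise, cut at about 38% in these data; inactive means inhibition at or below that limit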;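 further: loss of bead fluorescence from 50 nM FITC arrestin peptide bound to appendage; 0% = negative control wells and 100% = excess unlabelled arrestin peptide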
Target sequence (P63010 whole entry, looked up, the tested form may be a part, one chain of several): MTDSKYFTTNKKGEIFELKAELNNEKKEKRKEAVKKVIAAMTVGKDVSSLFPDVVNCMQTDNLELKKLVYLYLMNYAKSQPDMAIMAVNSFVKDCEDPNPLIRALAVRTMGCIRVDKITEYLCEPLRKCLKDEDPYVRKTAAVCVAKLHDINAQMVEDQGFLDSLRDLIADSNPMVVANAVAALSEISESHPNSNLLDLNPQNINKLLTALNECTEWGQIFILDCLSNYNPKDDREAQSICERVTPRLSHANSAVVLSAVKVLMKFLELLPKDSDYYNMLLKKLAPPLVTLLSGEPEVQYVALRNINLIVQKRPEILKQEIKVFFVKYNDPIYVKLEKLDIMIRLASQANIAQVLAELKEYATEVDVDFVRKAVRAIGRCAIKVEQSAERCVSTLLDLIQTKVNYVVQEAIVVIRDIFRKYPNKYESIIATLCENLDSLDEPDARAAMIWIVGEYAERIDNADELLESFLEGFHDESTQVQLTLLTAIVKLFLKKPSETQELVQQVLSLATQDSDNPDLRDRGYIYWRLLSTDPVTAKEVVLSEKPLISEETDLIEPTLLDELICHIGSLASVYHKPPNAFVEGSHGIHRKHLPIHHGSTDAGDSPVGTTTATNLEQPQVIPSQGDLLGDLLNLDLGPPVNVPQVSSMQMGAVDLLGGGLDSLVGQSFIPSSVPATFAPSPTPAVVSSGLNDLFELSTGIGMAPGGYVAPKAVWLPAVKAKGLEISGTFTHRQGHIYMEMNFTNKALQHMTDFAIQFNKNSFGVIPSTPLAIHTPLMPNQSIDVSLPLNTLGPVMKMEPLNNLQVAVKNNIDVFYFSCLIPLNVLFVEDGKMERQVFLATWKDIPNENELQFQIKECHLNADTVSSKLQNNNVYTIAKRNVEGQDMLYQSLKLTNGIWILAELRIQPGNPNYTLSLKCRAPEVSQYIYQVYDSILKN
GST-FITC bead: GST-fluorescein capture on glutathione beads, confirmation, artefact control for arrestin-AP2 inhibitor project, biochemical, cherry pick 1, flow cytometry. inhibition, % at 10 µM. GST-fluorescein binding to GSH beads, fluorescence, counter-screen. 1,300 compounds, 2% hits. shares compounds with Arrestin-AP2 inh;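 active means inhibition above 50%, about 3 SD of the inhibition seen with non-fluorescent compounds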;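 further: fluorescein maleimide labelled GST captured on 4 micron glutathione beads; higher means more loss of bead fluorescence from quenching or blocked binding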
* hit, by the source's call; · = no result shown.

SMILES | sPLA2-III inh | Arrestin-AP2 inh | Lipid droplet | m5-HT2A agonist | NRP1-CendR mod | M18AAP inhibitor | Arr AP2 CP1 | GST-FITC bead
CN(C)c1ccc(N=c2sc3ccccc3n2C)cc1 | 15 | 63* | 11 | 3 | -1 | 11 | 6 | 1
CNc1cc(=O)n(C)c(=O)n1-c1ccccc1 | 4 | -2 | · | -1 | 0 | · | · | ·
CCc1ccccc1CNC(=O)C1CCC(CNS(=O)(=O)c2cccc3cccnc23)CC1 (stereo not given) | -4 | · | · | · | · | · | · | ·
CCOc1ccc(/C=N/NC(=O)c2cc3c(OC)cc(OC)cc3[nH]2)cc1OC | -42 | 53 | 2 | 4 | 0 | 0 | · | ·
Cc1cccc(NC(=O)CSc2nnc3ccc(-c4ccccn4)nn23)c1 | 12 | 2 | · | 1 | 5 | · | · | ·
COC(=O)CNC(=O)C12CC3(C)CC(C)(CC(C)(C3)C1)C2 | 6 | 59* | -18 | -4 | 11 | 7 | -7 | -1
COc1ccc(C(=O)CCNc2cccc(Cl)c2)cc1 | 8 | -5 | 3 | 0 | -6 | -7 | · | ·
COc1ccc(S(=O)(=O)N2CCOCC2)cc1NC(=O)c1cc(=O)[nH]c2ccccc12 | -2 | -2 | · | -7 | -3 | · | -15 | -2
CC12CCC(=O)N1C(C(=O)OCC(=O)Nc1ccc(S(N)(=O)=O)cc1)CS2 (stereo not given) | -4 | 0 | -4 | 2 | -7 | -3 | -1 | -5
CCCC(=O)Nc1nnc([C@H]2C[C@H](O)[C@@H](CO)O2)s1 | 17 | · | · | 0 | -10 | · | · | ·
Clc1cccc(CN2CCN(c3ncccn3)CC2)c1Cl | -3 | 2 | 8 | 14 | -1 | -7 | · | ·
CC(OC(=O)c1ccncc1)C(=O)Nc1cccc(Cl)c1 (stereo not given) | 4 | 81* | · | -1 | -9 | 3 | 6 | -5
CCCc1ccccc1OCCNC(=O)c1cc(=O)n(C)c(=O)n1C | 1 | 60* | 7 | 5 | 3 | -6 | -2 | 6
CC(OC(=O)CCCN=C1NS(=O)(=O)c2ccccc21)C(=O)NC1CCCCC1C (stereo not given) | 7 | -14 | 0 | 5 | 15 | 2 | · | ·
CCCCc1cc(=O)oc2c(CN3CCN(C)CC3)c(O)ccc12 | -13 | 54* | -16 | 3 | 0 | 6 | -9 | -5
Nc1c(N(C(=O)Nc2ccc(Cl)c(Cl)c2)C2CCCC2)c(=O)[nH]c(=O)n1Cc1ccccc1 | 0 | 84* | -17 | -3 | -1 | 4 | 3 | -5
Cc1ccc(OCCC(=O)Nc2ccc3c(c2)OCCCO3)cc1 | -1 | 0 | · | -12 | 5 | · | 3 | -2
COc1ccc(C(O)P(=O)(OCCC(C)C)c2ccc(N(C)C)cc2)cc1 (stereo not given) | 4 | 22 | -1 | 1 | -4 | 1 | · | ·
NS(=O)(=O)c1ccc(NC(=O)c2ccc(S(=O)(=O)N3CCOCC3)o2)cc1 | -1 | 7 | 2 | -2 | -5 | -2 | · | ·
C=CCNc1nc(C(=O)OC(C)C(=O)c2ccc(C)cc2)cs1 (stereo not given) | -3 | 57* | · | -3 | 6 | · | -10 | -4
COCCNc1nc(NCc2ccc(NC(C)=O)cc2)c2sc(-c3ccccc3)cc2n1 | -17 | · | · | -10 | 4 | · | · | ·
COc1ccc(CCNCc2ccccc2N2CCCC2)cc1 | 2 | 2 | -35 | 11 | 3 | 3 | · | ·
